Test results as given in ChEMBL document CHEMBL4689842, “EUbOPEN Chemogenomics Library wave 1” (2021).
“And” between values parts separate entries of the source, which are not always exact repeats. Identical values can stand only once.

System: Fibroblast
Test: Multiplex assay against human fibroblast
Assay type: toxicity, cell-based
Outline: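 At seeding, live cells were stained with Hoechst33342, BioTracker Green Microtubule Cytoskeleton Dye, MitoTracker Red and Annexin V Alexa Fluor 680. After compound addition they were imaged on a CQ1 microscope at 37°C and 5% CO2, and CellPathfinder machine-learning gating sorted them into Hoechst high-intensity objects or normal cells, with normal cells further split into healthy, pyknosed or fragmented nuclei and pyknosed cells into mitotic or apoptotic. Tubulin, mitochondrial-mass and membrane-permeability phenotypes are given as per cents of cells with healthy nuclei.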

[1] = 12 h, 1 µM, compound concentration 1 uM, replicate 1
[2] = 12 h, 1 µM, compound concentration 1 uM, replicate 2
[3] = 12 h, 10 µM, compound concentration 10 uM, replicate 1
[4] = 12 h, 10 µM, compound concentration 10 uM, replicate 2
[5] = 24 h, 1 µM, compound concentration 1 uM, replicate 1
[6] = 24 h, 1 µM, compound concentration 1 uM, replicate 2
[7] = 24 h, 10 µM, compound concentration 10 uM, replicate 1
[8] = 24 h, 10 µM, compound concentration 10 uM, replicate 2
[9] = 48 h, 1 µM, compound concentration 1 uM, replicate 1
[10] = 48 h, 1 µM, compound concentration 1 uM, replicate 2
[11] = 48 h, 10 µM, compound concentration 10 uM, replicate 1
[12] = 48 h, 10 µM, compound concentration 10 uM, replicate 2

## Nc1c(C(=O)NCc2ccc(C(=O)NCCCC3CCCCC3)cc2)cnn1-c1ccccc1 [SR-318]
[1]
  Population Apoptotic (%): 63% and 53% and 61%
  Population Fragmented Nuclei (%): 20% and 26%
  Population Healthy Nuclei (%): 41% and 34%
  Population Hoechst High Intensity Objects (%): 10% and 11%
  Population Membrane Permeable-Phenotype (%): 34% and 21% and 18%
  Population Mitochondria Different-Phenotype (%): 6% and 7% and 9%
  Population Mitotic Cells (%): 36% and 46% and 38%
  Population Normal (%): 89% and 88%
  Population Pyknosed Nuclei (%): 38% and 44%
  Population Tubulin-Different-Phenotype (%): 46% and 39% and 51%
  Total Cell Count: 128 and 123 and 142
[2]
  Population Fragmented Nuclei (%): 9% and 5% and 3%
  Population Healthy Nuclei (%): 83% and 75% and 91%
  Population Membrane Permeable-Phenotype (%): 6% and 5%
  Population Mitochondria Different-Phenotype (%): 8%
  Population Mitotic Cells (%): 50% and 87% and 100%
  Population Normal (%): 95% and 73% and 96%
  Population Tubulin-Different-Phenotype (%): 19% and 25% and 11%
  Total Cell Count: 63 and 91 and 118
[3]
  Population Apoptotic (%): 65% and 54% and 56%
  Population Fragmented Nuclei (%): 20% and 24% and 14%
  Population Healthy Nuclei (%): 29% and 33% and 37%
  Population Hoechst High Intensity Objects (%): 8% and 10% and 20%
  Population Mitochondria Different-Phenotype (%): 24% and 47% and 43%
  Population Mitotic Cells (%): 34% and 45% and 43%
  Population Normal (%): 91% and 89% and 79%
  Population Pyknosed Nuclei (%): 50% and 42% and 47%
  Population Tubulin-Different-Phenotype (%): 88% and 76% and 85%
  Total Cell Count: 94 and 140 and 136
[4]
  Population Apoptotic (%): 45% and 22% and 33%
  Population Fragmented Nuclei (%): 17% and 15% and 12%
  Population Healthy Nuclei (%): 69% and 58% and 72%
  Population Mitochondria Different-Phenotype (%): 55% and 51% and 60%
  Population Mitotic Cells (%): 54% and 77% and 66%
  Population Normal (%): 92% and 98%
  Population Pyknosed Nuclei (%): 13% and 25% and 15%
  Population Tubulin-Different-Phenotype (%): 50% and 56% and 67%
  Total Cell Count: 71 and 90 and 91
[5]
  Population Apoptotic (%): 44% and 58% and 55%
  Population Fragmented Nuclei (%): 17% and 19% and 22%
  Population Healthy Nuclei (%): 46% and 43% and 44%
  Population Hoechst High Intensity Objects (%): 8% and 6% and 10%
  Population Membrane Permeable-Phenotype (%): 34% and 25% and 33%
  Population Mitochondria Different-Phenotype (%): 6% and 4% and 12%
  Population Mitotic Cells (%): 55% and 41% and 44%
  Population Normal (%): 91% and 93% and 89%
  Population Pyknosed Nuclei (%): 36% and 33%
  Population Tubulin-Different-Phenotype (%): 44% and 31% and 60%
  Total Cell Count: 137 and 115 and 142
[6]
  Population Apoptotic (%): 25%
  Population Fragmented Nuclei (%): 6% and 3% and 4%
  Population Healthy Nuclei (%): 80% and 84% and 75%
  Population Membrane Permeable-Phenotype (%): 8% and 5%
  Population Mitochondria Different-Phenotype (%): 13% and 7%
  Population Mitotic Cells (%): 75%
  Population Normal (%): 94% and 97% and 77%
  Population Pyknosed Nuclei (%): 13% and 11% and 19%
  Population Tubulin-Different-Phenotype (%): 22% and 14% and 23%
  Total Cell Count: 67 and 130 and 97
[7]
  Population Apoptotic (%): 66% and 45% and 56%
  Population Fragmented Nuclei (%): 15% and 18% and 29%
  Population Healthy Nuclei (%): 43% and 47% and 39%
  Population Hoechst High Intensity Objects (%): 16% and 12% and 11%
  Population Mitochondria Different-Phenotype (%): 31% and 48% and 42%
  Population Mitotic Cells (%): 33% and 54% and 43%
  Population Normal (%): 83% and 87% and 88%
  Population Pyknosed Nuclei (%): 40% and 33% and 30%
  Population Tubulin-Different-Phenotype (%): 76% and 87% and 86%
  Total Cell Count: 105 and 118 and 143
[8]
  Population Apoptotic (%): 28% and 44% and 46%
  Population Fragmented Nuclei (%): 13% and 17% and 14%
  Population Healthy Nuclei (%): 65% and 62% and 66%
  Population Membrane Permeable-Phenotype (%): 9% and 7% and 3%
  Population Mitochondria Different-Phenotype (%): 58% and 57% and 66%
  Population Mitotic Cells (%): 71% and 55% and 53%
  Population Normal (%): 98% and 92%
  Population Pyknosed Nuclei (%): 21% and 20% and 18%
  Population Tubulin-Different-Phenotype (%): 41% and 30% and 61%
  Total Cell Count: 104 and 67 and 97
[9]
  Population Apoptotic (%): 73% and 50% and 47%
  Population Fragmented Nuclei (%): 32% and 28% and 24%
  Population Healthy Nuclei (%): 43% and 48% and 60%
  Population Hoechst High Intensity Objects (%): 14% and 12%
  Population Membrane Permeable-Phenotype (%): 22% and 21% and 16%
  Population Mitochondria Different-Phenotype (%): 2% and 7%
  Population Mitotic Cells (%): 26% and 50% and 52%
  Population Normal (%): 85% and 87%
  Population Pyknosed Nuclei (%): 24% and 22% and 15%
  Population Tubulin-Different-Phenotype (%): 20% and 37% and 36%
  Total Cell Count: 109 and 153 and 141
[10]
  Population Apoptotic (%): 100% and 83%
  Population Fragmented Nuclei (%): 22% and 27% and 14%
  Population Healthy Nuclei (%): 73% and 71% and 81%
  Population Hoechst High Intensity Objects (%): 16% and 13% and 11%
  Population Membrane Permeable-Phenotype (%): 18% and 13%
  Population Mitochondria Different-Phenotype (%): 5% and 4%
  Population Mitotic Cells (%): 0% and 16%
  Population Normal (%): 83% and 86% and 88%
  Population Tubulin-Different-Phenotype (%): 28% and 40% and 26%
  Total Cell Count: 116 and 115 and 159
[11]
  Population Apoptotic (%): 71% and 75% and 64%
  Population Fragmented Nuclei (%): 36% and 33%
  Population Healthy Nuclei (%): 43% and 45% and 41%
  Population Hoechst High Intensity Objects (%): 20% and 19% and 17%
  Population Membrane Permeable-Phenotype (%): 12% and 4% and 3%
  Population Mitochondria Different-Phenotype (%): 40% and 45% and 36%
  Population Mitotic Cells (%): 28% and 25% and 35%
  Population Normal (%): 79% and 80% and 82%
  Population Pyknosed Nuclei (%): 19% and 21% and 25%
  Population Tubulin-Different-Phenotype (%): 81% and 83% and 82%
  Total Cell Count: 92 and 116 and 150
[12]
  Population Fragmented Nuclei (%): 28% and 31% and 23%
  Population Healthy Nuclei (%): 66% and 63% and 71%
  Population Hoechst High Intensity Objects (%): 9% and 3%
  Population Membrane Permeable-Phenotype (%): 9% and 6%
  Population Mitochondria Different-Phenotype (%): 13% and 23% and 16%
  Population Mitotic Cells (%): 83% and 50% and 85%
  Population Normal (%): 90% and 96%
  Population Pyknosed Nuclei (%): 5% and 4%
  Population Tubulin-Different-Phenotype (%): 68% and 86%
  Total Cell Count: 121 and 148 and 157

## CC[C@H](C)C(=O)O[C@H]1C[C@@H](C)C=C2C=C[C@H](C)[C@H](CC[C@@H]3C[C@@H](O)CC(=O)O3)[C@H]21 [LOVASTATIN]
[1]
  Population Apoptotic (%): 63%
  Population Fragmented Nuclei (%): 33%
  Population Healthy Nuclei (%): 35%
  Population Hoechst High Intensity Objects (%): 13%
  Population Membrane Permeable-Phenotype (%): 23%
  Population Mitochondria Different-Phenotype (%): 14%
  Population Mitotic Cells (%): 36%
  Population Normal (%): 86%
  Population Pyknosed Nuclei (%): 31%
  Population Tubulin-Different-Phenotype (%): 42%
  Total Cell Count: 69
[2]
  Population Apoptotic (%): 25%
  Population Fragmented Nuclei (%): 22%
  Population Healthy Nuclei (%): 68%
  Population Hoechst High Intensity Objects (%): 11%
  Population Membrane Permeable-Phenotype (%): 3%
  Population Mitochondria Different-Phenotype (%): 6%
  Population Mitotic Cells (%): 75%
  Population Normal (%): 88%
  Population Pyknosed Nuclei (%): 8%
  Population Tubulin-Different-Phenotype (%): 3%
  Total Cell Count: 87
[3]
  Population Apoptotic (%): 50%
  Population Fragmented Nuclei (%): 33%
  Population Healthy Nuclei (%): 45%
  Population Hoechst High Intensity Objects (%): 13%
  Population Membrane Permeable-Phenotype (%): 22%
  Population Mitochondria Different-Phenotype (%): 13%
  Population Mitotic Cells (%): 50%
  Population Normal (%): 86%
  Population Pyknosed Nuclei (%): 22%
  Population Tubulin-Different-Phenotype (%): 42%
  Total Cell Count: 115
[4]
  Population Apoptotic (%): 100%
  Population Fragmented Nuclei (%): 4%
  Population Healthy Nuclei (%): 90%
  Population Hoechst High Intensity Objects (%): 8%
  Population Membrane Permeable-Phenotype (%): 10%
  Population Mitochondria Different-Phenotype (%): 12%
  Population Mitotic Cells (%): 0%
  Population Normal (%): 91%
  Population Pyknosed Nuclei (%): 4%
  Population Tubulin-Different-Phenotype (%): 20%
  Total Cell Count: 54
[5]
  Population Apoptotic (%): 44%
  Population Fragmented Nuclei (%): 36%
  Population Healthy Nuclei (%): 47%
  Population Hoechst High Intensity Objects (%): 11%
  Population Membrane Permeable-Phenotype (%): 11%
  Population Mitochondria Different-Phenotype (%): 15%
  Population Mitotic Cells (%): 55%
  Population Normal (%): 88%
  Population Pyknosed Nuclei (%): 16%
  Population Tubulin-Different-Phenotype (%): 38%
  Total Cell Count: 62
[6]
  Population Apoptotic (%): 40%
  Population Fragmented Nuclei (%): 22%
  Population Healthy Nuclei (%): 70%
  Population Hoechst High Intensity Objects (%): 9%
  Population Membrane Permeable-Phenotype (%): 0%
  Population Mitochondria Different-Phenotype (%): 4%
  Population Mitotic Cells (%): 60%
  Population Normal (%): 90%
  Population Pyknosed Nuclei (%): 7%
  Population Tubulin-Different-Phenotype (%): 4%
  Total Cell Count: 93
[7]
  Population Apoptotic (%): 43%
  Population Fragmented Nuclei (%): 26%
  Population Healthy Nuclei (%): 48%
  Population Hoechst High Intensity Objects (%): 14%
  Population Membrane Permeable-Phenotype (%): 19%
  Population Mitochondria Different-Phenotype (%): 10%
  Population Mitotic Cells (%): 56%
  Population Normal (%): 85%
  Population Pyknosed Nuclei (%): 24%
  Population Tubulin-Different-Phenotype (%): 28%
  Total Cell Count: 110
[8]
  Population Apoptotic (%): 28%
  Population Fragmented Nuclei (%): 8%
  Population Healthy Nuclei (%): 79%
  Population Hoechst High Intensity Objects (%): 7%
  Population Membrane Permeable-Phenotype (%): 8%
  Population Mitochondria Different-Phenotype (%): 4%
  Population Mitotic Cells (%): 71%
  Population Normal (%): 92%
  Population Pyknosed Nuclei (%): 11%
  Population Tubulin-Different-Phenotype (%): 23%
  Total Cell Count: 74
[9]
  Population Apoptotic (%): 66%
  Population Fragmented Nuclei (%): 55%
  Population Healthy Nuclei (%): 39%
  Population Hoechst High Intensity Objects (%): 9%
  Population Membrane Permeable-Phenotype (%): 26%
  Population Mitochondria Different-Phenotype (%): 0%
  Population Mitotic Cells (%): 33%
  Population Normal (%): 90%
  Population Pyknosed Nuclei (%): 5%
  Population Tubulin-Different-Phenotype (%): 39%
  Total Cell Count: 64
[10]
  Population Apoptotic (%): 33%
  Population Fragmented Nuclei (%): 17%
  Population Healthy Nuclei (%): 73%
  Population Hoechst High Intensity Objects (%): 7%
  Population Membrane Permeable-Phenotype (%): 23%
  Population Mitochondria Different-Phenotype (%): 6%
  Population Mitotic Cells (%): 66%
  Population Normal (%): 92%
  Population Pyknosed Nuclei (%): 9%
  Population Tubulin-Different-Phenotype (%): 23%
  Total Cell Count: 69
[11]
  Population Apoptotic (%): 71%
  Population Fragmented Nuclei (%): 58%
  Population Healthy Nuclei (%): 33%
  Population Hoechst High Intensity Objects (%): 20%
  Population Membrane Permeable-Phenotype (%): 19%
  Population Mitochondria Different-Phenotype (%): 3%
  Population Mitotic Cells (%): 28%
  Population Normal (%): 80%
  Population Pyknosed Nuclei (%): 7%
  Population Tubulin-Different-Phenotype (%): 29%
  Total Cell Count: 115
[12]
  Population Fragmented Nuclei (%): 37%
  Population Healthy Nuclei (%): 52%
  Population Hoechst High Intensity Objects (%): 15%
  Population Membrane Permeable-Phenotype (%): 14%
  Population Mitochondria Different-Phenotype (%): 2%
  Population Normal (%): 84%
  Population Pyknosed Nuclei (%): 10%
  Population Tubulin-Different-Phenotype (%): 34%
  Total Cell Count: 79
